Laboratory results taken from ChEMBL document CHEMBL1158603, “S-aryltriazole acyclonucleosides: synthesis and biological evaluation against hepatitis C virus” (Bioorg Med Chem Lett, 2010).
The source made the active and inactive calls. No cut-off for these calls is given here.

The compounds below were run on Hepatitis C virus (assay: Antiviral activity against HCV infected in human HuH5.2 cells assessed as inhibition of subgenomic RNA replication after 4 days by Steady-Glo luciferase assay). Conditions: Hepacivirus hominis.
Assay type: functional, organism-based
Method in brief: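 Huh-5-2 replicon cells seeded at 5000/well in complete DMEM with 250 µg/mL G418, grown 24 h at 37 °C (5% CO2). Medium then replaced by threefold serial dilutions of compound in complete DMEM without G418. After 4 days at 37 °C, medium removed and luciferase activity read by luminescence.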

Row | Compound | Activity
1 | COC(=O)c1nc(Sc2ccc(F)cc2)n(COCCOC(C)=O)n1 | inactive
2 | COC(=O)c1nc(Sc2ccc(C(F)(F)F)cc2)n(COCCOC(C)=O)n1 | inactive
3 | NC(=O)c1nc(Sc2ccc(F)cc2)n(COCCO)n1 | inactive
4 | COC(=O)c1nc(Sc2ccc(C(C)(C)C)cc2)n(COCCOC(C)=O)n1 | inactive
5 | COC(=O)c1nc(Sc2ccccc2)n(COCCOC(C)=O)n1 | inactive
6 | COC(=O)c1nc(Sc2ccc(OC)cc2)n(COCCOC(C)=O)n1 | inactive
7 | NC(=O)c1nc(Sc2cccc(C(F)(F)F)c2)n(COCCO)n1 | inactive
8 | Cc1cccc(Sc2nc(C(N)=O)nn2COCCO)c1 | inactive
9 | NC(=O)c1nc(Sc2ccccc2C(F)(F)F)n(COCCO)n1 | inactive
10 | COc1cccc(Sc2nc(C(N)=O)nn2COCCO)c1 | inactive
11 | COc1ccccc1Sc1nc(C(N)=O)nn1COCCO | inactive
12 | NC(=O)c1nc(Sc2ccccc2F)n(COCCO)n1 | inactive
13 | NC(=O)c1nc(Sc2ccc(C(F)(F)F)cc2)n(COCCO)n1 | inactive
14 | COC(=O)c1nc(Sc2cccc(OC)c2)n(COCCOC(C)=O)n1 | inactive
15 | NC(=O)c1nc(SCc2cccc(C(F)(F)F)c2)n(COCCO)n1 | inactive
16 | COC(=O)c1nc(SCc2cccc(C(F)(F)F)c2)n(COCCOC(C)=O)n1 | inactive
17 | COC(=O)c1nc(Sc2ccccc2C)n(COCCOC(C)=O)n1 | inactive
18 | COC(=O)c1nc(Sc2ccc(C)cc2)n(COCCOC(C)=O)n1 | inactive

Row | Compound | Activity
19 | COC(=O)c1nc(Sc2ccccc2OC)n(COCCOC(C)=O)n1 | inactive
20 | NC(=O)c1nc(Sc2cccc(F)c2)n(COCCO)n1 | inactive
21 | COC(=O)c1nc(Sc2ccc3ccccc3c2)n(COCCOC(C)=O)n1 | inactive
22 | COC(=O)c1nc(Sc2cccc(C)c2)n(COCCOC(C)=O)n1 | inactive
23 | Cc1ccc(Sc2nc(C(N)=O)nn2COCCO)cc1 | inactive
24 | COC(=O)c1nc(Sc2cccc(F)c2)n(COCCOC(C)=O)n1 | inactive
25 | NC(=O)c1nc(Sc2ccc3ccccc3c2)n(COCCO)n1 | inactive
26 | NC(=O)c1nc(Sc2ccccc2)n(COCCO)n1 | inactive
27 | COC(=O)c1nc(Sc2ccccc2C(F)(F)F)n(COCCOC(C)=O)n1 | inactive
28 | CCCSc1nc(C(=O)OC)nn1COCCOC(C)=O | inactive
29 | COC(=O)c1nc(Sc2cccc(C(F)(F)F)c2)n(COCCOC(C)=O)n1 | inactive
30 | CC(C)(C)c1ccc(Sc2nc(C(N)=O)nn2COCCO)cc1 | inactive
31 | NC(=O)c1nc(Sc2ccc(Cl)cc2)n(COCCO)n1 | inactive
32 | Cc1ccccc1Sc1nc(C(N)=O)nn1COCCO | inactive
33 | COC(=O)c1nc(Sc2ccccc2F)n(COCCOC(C)=O)n1 | inactive
34 | COC(=O)c1nc(Sc2ccc(Cl)cc2)n(COCCOC(C)=O)n1 | inactive
35 | COc1ccc(Sc2nc(C(N)=O)nn2COCCO)cc1 | inactive
